Data reported in ChEMBL document CHEMBL3112420, “Discovery of 8-cyclopentyl-2-[4-(4-methyl-piperazin-1-yl)-phenylamino]-7-oxo-7,8-dihydro-pyrido[2,3-d]pyrimidine-6-carbonitrile (7x) as a potent inhibitor of cyclin-dependent kinase 4 (CDK4) and AMPK-related kinase 5 (ARK5)” (J Med Chem, 2014).
Values belong to the molecule of their own block, whether it stands above or below them. Active and inactive are the calls of the source. The calls are words filed in the database; no cut-off is given here.

Key:
K562 = test: Cytotoxicity against human K562 cells after 96 hrs by Cell-Titer Blue assay; type: functional, cell-based; conditions: K562, 96 h
DU-145 = test: Cytotoxicity against human DU145 cells after 96 hrs by Cell-Titer Blue assay; type: functional, cell-based; conditions: DU-145, 96 h
[1] = biological target: Cyclin-dependent kinase 2/cyclin E1 (Homo sapiens, UniProt P24941); test: Inhibition of CDK2/cyclinE (unknown origin); type: protein-complex assay
[2] = biological target: Cyclin-dependent kinase 1/cyclin B1 (Homo sapiens, UniProt P06493); test: Inhibition of CDK1/cyclinB (unknown origin); type: protein-complex assay
MCF7 [3] = test: Induction of apoptosis in human MCF7 cells assessed as PARP cleavage at 1 to 10 uM after 24 hrs by Western blotting analysis; type: functional, cell-based
[4] = biological target: T1, Cyclin-dependent kinase 4/cyclin D1 (Homo sapiens) (UniProt P11802+P24385); test: Inhibition of recombinant CDK4/cyclinD1 in human MDA-MB-231 cells assessed as inhibition of retinoblastoma phosphorylation at Ser780 at 0.5 to 5 uM after 24 hrs by Western blotting analysis; type: cell-based
Procedure, shortened: (§1)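 Breast carcinoma cells were given increasing concentrations for 24 h. Total lysates (100 μg, 10% SDS-PAGE) were immunoblotted with antibodies against Ser780-phosphorylated and non-phosphorylated RB. Bands were read on an infrared scanning system.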

MCF7 [5] = test: Cell cycle arrest in human MCF7 cells assessed as accumulation at G1 phase at 0.5 to 1 uM after 24 hrs by propidium iodide staining-based flow cytometric analysis; type: functional
Procedure, shortened: (§2)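 Cells plated at 1.0 × 10^6 per dish, then treated 24 h later with increasing concentrations for 24 h. Floating and adherent cells were pooled, PBS-washed and fixed in ice-cold 70% ethanol for at least 24 h. They were then stained with propidium iodide plus RNase A for 30 min at 37 °C. Percentage of cells in each phase was read by flow cytometry.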

MDA-MB-231 [6] = test: Induction of apoptosis in human MDA-MB-231 cells assessed as PARP cleavage at 1 to 10 uM after 24 hrs by Western blotting analysis; type: functional, cell-based
[7] = biological target: NUAK family SNF1-like kinase 1 (Homo sapiens, UniProt O60285); test: Inhibition of ARK5 (unknown origin)
MCF7 [8] = test: Cell cycle arrest in human MCF7 cells assessed as accumulation at sub-G1 phase at 0.5 to 1 uM after 48 hrs by propidium iodide staining-based flow cytometric analysis; type: functional
[9] = biological target: Phosphatidylinositol 4,5-bisphosphate 3-kinase catalytic subunit delta isoform (Homo sapiens, UniProt O00329); test: Inhibition of PI3Kdelta (unknown origin)
MDA-MB-231 [10] = test: Cell cycle arrest in human MDA-MB-231 cells assessed as accumulation at sub-G1 phase at 0.5 to 1 uM after 48 hrs by propidium iodide staining-based flow cytometric analysis; type: functional
[11] = biological target: T1, Cyclin-dependent kinase 4/cyclin D1 (Homo sapiens); test: Inhibition of recombinant CDK4/cyclinD1 in human MCF7 cells assessed as inhibition of retinoblastoma phosphorylation at Ser780 at 0.5 to 5 uM after 24 hrs by Western blotting analysis; type: cell-based; procedure, shortened: as §1
MDA-MB-231 [12] = test: Cell cycle arrest in human MDA-MB-231 cells assessed as accumulation at G1 phase at 0.5 to 1 uM after 24 hrs by propidium iodide staining-based flow cytometric analysis; type: functional; procedure, shortened: as §2

NUAK family SNF1-like kinase 1, sequence (O60285 whole entry): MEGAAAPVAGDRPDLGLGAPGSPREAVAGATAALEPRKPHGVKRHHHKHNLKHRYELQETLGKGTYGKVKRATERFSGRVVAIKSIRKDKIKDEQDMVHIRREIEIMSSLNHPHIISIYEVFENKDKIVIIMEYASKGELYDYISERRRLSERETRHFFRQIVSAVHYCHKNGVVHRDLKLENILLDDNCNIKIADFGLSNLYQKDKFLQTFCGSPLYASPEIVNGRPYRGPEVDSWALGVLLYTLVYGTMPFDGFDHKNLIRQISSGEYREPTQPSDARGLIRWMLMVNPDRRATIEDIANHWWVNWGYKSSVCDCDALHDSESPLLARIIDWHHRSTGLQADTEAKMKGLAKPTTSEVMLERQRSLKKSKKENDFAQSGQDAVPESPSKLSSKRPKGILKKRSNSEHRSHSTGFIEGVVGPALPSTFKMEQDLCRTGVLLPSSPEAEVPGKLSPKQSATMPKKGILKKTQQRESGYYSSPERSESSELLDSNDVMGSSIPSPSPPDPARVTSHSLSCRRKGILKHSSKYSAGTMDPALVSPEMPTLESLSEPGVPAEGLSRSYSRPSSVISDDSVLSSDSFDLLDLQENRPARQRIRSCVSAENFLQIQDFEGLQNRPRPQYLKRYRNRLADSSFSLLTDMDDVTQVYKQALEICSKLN
Cyclin-dependent kinase 1/cyclin B1, sequence (P06493 whole entry): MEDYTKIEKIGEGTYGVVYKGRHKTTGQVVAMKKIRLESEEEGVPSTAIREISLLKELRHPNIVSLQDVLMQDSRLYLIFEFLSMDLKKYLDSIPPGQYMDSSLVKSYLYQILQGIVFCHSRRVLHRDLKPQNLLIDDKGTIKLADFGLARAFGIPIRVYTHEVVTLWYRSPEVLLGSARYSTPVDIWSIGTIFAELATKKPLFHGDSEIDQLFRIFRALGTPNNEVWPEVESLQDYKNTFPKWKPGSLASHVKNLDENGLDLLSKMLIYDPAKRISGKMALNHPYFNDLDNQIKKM
Cyclin-dependent kinase 1/cyclin B1, sequence (P14635 whole entry, further chain): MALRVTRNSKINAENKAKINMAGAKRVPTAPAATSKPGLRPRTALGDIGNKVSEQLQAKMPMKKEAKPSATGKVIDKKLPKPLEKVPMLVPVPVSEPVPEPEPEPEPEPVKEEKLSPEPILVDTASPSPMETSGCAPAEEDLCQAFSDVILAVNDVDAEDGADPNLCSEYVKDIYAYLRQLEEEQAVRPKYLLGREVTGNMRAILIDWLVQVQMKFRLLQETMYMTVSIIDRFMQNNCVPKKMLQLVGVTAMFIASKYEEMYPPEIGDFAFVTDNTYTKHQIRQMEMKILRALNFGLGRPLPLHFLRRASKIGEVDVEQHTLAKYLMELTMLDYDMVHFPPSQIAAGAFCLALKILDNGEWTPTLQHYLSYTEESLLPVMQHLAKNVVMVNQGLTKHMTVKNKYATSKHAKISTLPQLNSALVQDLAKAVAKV
Phosphatidylinositol 4,5-bisphosphate 3-kinase catalytic subunit delta isoform, sequence (O00329 whole entry, canonical isoform): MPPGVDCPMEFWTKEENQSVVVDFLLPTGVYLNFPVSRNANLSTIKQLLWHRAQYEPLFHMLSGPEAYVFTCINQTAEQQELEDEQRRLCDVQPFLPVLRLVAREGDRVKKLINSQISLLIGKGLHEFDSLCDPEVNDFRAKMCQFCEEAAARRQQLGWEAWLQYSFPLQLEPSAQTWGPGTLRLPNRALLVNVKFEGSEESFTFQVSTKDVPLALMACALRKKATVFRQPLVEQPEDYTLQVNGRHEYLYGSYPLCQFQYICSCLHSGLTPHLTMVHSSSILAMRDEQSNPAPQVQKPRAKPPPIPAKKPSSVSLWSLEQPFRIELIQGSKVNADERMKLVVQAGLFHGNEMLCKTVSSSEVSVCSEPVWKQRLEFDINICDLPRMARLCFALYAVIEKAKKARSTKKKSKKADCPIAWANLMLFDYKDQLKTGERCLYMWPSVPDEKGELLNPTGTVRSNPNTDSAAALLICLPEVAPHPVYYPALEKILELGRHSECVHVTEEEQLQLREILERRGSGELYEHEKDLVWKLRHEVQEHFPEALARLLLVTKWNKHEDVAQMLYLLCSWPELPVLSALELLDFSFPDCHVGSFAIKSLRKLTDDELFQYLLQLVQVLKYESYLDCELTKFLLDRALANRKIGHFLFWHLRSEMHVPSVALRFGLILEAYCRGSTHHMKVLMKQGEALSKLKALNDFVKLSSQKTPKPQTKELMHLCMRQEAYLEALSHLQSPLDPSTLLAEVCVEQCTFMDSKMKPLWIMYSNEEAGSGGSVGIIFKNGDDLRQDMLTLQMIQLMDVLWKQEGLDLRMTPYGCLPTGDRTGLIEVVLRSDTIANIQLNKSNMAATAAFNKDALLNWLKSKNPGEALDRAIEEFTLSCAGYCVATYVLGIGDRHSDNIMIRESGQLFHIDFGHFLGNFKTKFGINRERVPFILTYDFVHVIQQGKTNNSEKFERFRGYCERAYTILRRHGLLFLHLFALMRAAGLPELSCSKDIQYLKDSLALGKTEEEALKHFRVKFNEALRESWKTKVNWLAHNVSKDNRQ

Structure (SMILES): CN1CCN(c2ccc(Nc3ncc4cc(C#N)c(=O)n(C5CCCCC5)c4n3)cc2)CC1
IC50 (K562): 1.5 µM
IC50 (DU-145): 50 µM

Structure (SMILES): CN1CCN(c2ccc(Nc3ncc4cc(S(C)(=O)=O)c(=O)n(C5CCCC5)c4n3)cc2)CC1
IC50 (K562): 5 µM
IC50 (DU-145): 5 µM

Structure (SMILES): CC(C)n1c(=O)c(C#N)cc2cnc(Nc3ccc(N4CCN(C)CC4)cc3)nc21
IC50 (K562): 2.5 µM
IC50 (DU-145): 2.5 µM

Structure (SMILES): CCCn1c(=O)c(C#N)cc2cnc(Nc3ccc(N4CCN(C)CC4)cc3)nc21
IC50 (K562): 5 µM
IC50 (DU-145): 15 µM

Structure (SMILES): COc1cc(Nc2ncc3cc(C#N)c(=O)n(C4CCCC4)c3n2)cc(OC)c1OC
IC50 (K562): 2.5 µM
IC50 (DU-145): 5 µM

Structure (SMILES): N#Cc1ccnc(Nc2ncc3cc(C#N)c(=O)n(C4CCCC4)c3n2)c1
IC50 (K562): 5 µM
IC50 (DU-145): 30 µM

Structure (SMILES): N#Cc1ccc(Nc2ncc3cc(C#N)c(=O)n(C4CCCC4)c3n2)cc1
IC50 (K562): 75 µM
IC50 (DU-145): 5 µM

Structure (SMILES): COc1cccc(Nc2ncc3cc(C#N)c(=O)n(C4CCCC4)c3n2)c1
IC50 (K562): 5 µM
IC50 (DU-145): 0.5 µM

Structure (SMILES): N#Cc1cc2cnc(Nc3cnc4ccccc4c3)nc2n(C2CCCC2)c1=O
IC50 (K562): 5 µM
IC50 (DU-145): 5 µM

Structure (SMILES): CCn1c(=O)c(C#N)cc2cnc(Nc3ccc(N4CCN(C)CC4)cc3)nc21
IC50 (K562): 0.75 µM
IC50 (DU-145): 1.5 µM

Structure (SMILES): COc1ccc(CS(=O)(=O)c2cc3cnc(Nc4ccc(N5CCN(C)CC5)cc4)nc3n(C3CCCC3)c2=O)cc1[N+](=O)[O-]
IC50 (K562): 2 µM
IC50 (DU-145): 5 µM

Structure (SMILES): N#Cc1cc2cnc(Nc3ccc(N4CCOCC4)cn3)nc2n(C2CCCC2)c1=O
IC50 (K562): 5 µM
IC50 (DU-145): 15 µM

Structure (SMILES): N#Cc1cc2cnc(Nc3ccc(N4CCOCC4)cc3)nc2n(C2CCCC2)c1=O
IC50 (K562): 5 µM
IC50 (DU-145): 15 µM

Structure (SMILES): N#Cc1cc2cnc(Nc3cccc4cccnc34)nc2n(C2CCCC2)c1=O
IC50 (K562): 1 µM
IC50 (DU-145): 1 µM

Structure (SMILES): COc1ccc2cc(Nc3ncc4cc(C#N)c(=O)n(C5CCCC5)c4n3)ccc2n1
IC50 (K562): 0.25 µM
IC50 (DU-145): 3 µM

Structure (SMILES): CN1CCN(c2ccc(Nc3ncc4cc(C#N)c(=O)n(C)c4n3)cc2)CC1
IC50 (K562): 75 µM
IC50 (DU-145): 75 µM

Structure (SMILES): COc1ccc(Nc2ncc3cc(C#N)c(=O)n(C4CCCC4)c3n2)c(OC)c1
IC50 (K562): 15 µM
IC50 (DU-145): 15 µM

Structure (SMILES): CN1CCN(c2ccc(Nc3ncc4cc(S(=O)(=O)Cc5ccc(Cl)cc5)c(=O)n(C5CCCC5)c4n3)cc2)CC1
IC50 (K562): 10 µM
IC50 (DU-145): 75 µM

Structure (SMILES): COc1ccc(F)cc1Nc1ncc2cc(C#N)c(=O)n(C3CCCC3)c2n1
IC50 (K562): 75 µM
IC50 (DU-145): 75 µM

Structure (SMILES): N#Cc1cc2cnc(Nc3ccc4[nH]ccc4c3)nc2n(C2CCCC2)c1=O
IC50 (K562): 5 µM
IC50 (DU-145): 5 µM

Structure (SMILES): CN1CCN(c2ccc(N(C(=O)c3ccc(C(F)(F)F)cc3)c3ncc4cc(C#N)c(=O)n(C5CCCC5)c4n3)cc2)CC1
IC50 (K562): 0.5 µM
IC50 (DU-145): 1 µM

Structure (SMILES): CN1CCN(c2ccc(Nc3ncc4cc(C#N)c(=O)[nH]c4n3)cc2)CC1
IC50 (K562): 30 µM
IC50 (DU-145): 30 µM

Structure (SMILES): COc1ccc(Nc2ncc3cc(C#N)c(=O)n(C4CCCC4)c3n2)cc1
IC50 (K562): 75 µM
IC50 (DU-145): 25 µM

Structure (SMILES): CN1CCN(c2ccc(Nc3ncc4cc(C(=O)Nc5ccc(F)cc5)c(=O)n(C5CCCC5)c4n3)cc2)CC1
IC50 (K562): 15 µM
IC50 (DU-145): 30 µM

Structure (SMILES): COc1ccc(CS(=O)(=O)c2cc3cnc(Nc4ccc(N5CCN(C)CC5)cc4)nc3n(C3CCCC3)c2=O)cc1O
IC50 (K562): 2 µM
IC50 (DU-145): 2 µM

Structure (SMILES): N#Cc1cc2cnc(N3CCN(c4ccc(C(F)(F)F)cn4)CC3)nc2n(C2CCCC2)c1=O
IC50 (K562): 30 µM
IC50 (DU-145): 100 µM

Structure (SMILES): CCCCCn1c(=O)c(C#N)cc2cnc(Nc3ccc(N4CCN(C)CC4)cc3)nc21
IC50 (K562): 0.75 µM
IC50 (DU-145): 1.5 µM

IC50 [1]: > 100 µM
IC50 [2]: > 100 µM
Structure (SMILES): Nc1ccc2c(=S)c3ccccc3[nH]c2c1

Structure (SMILES): N#Cc1cc2cnc(NCc3ccccc3)nc2n(C2CCCC2)c1=O
IC50 (K562): 100 µM
IC50 (DU-145): 75 µM

Structure (SMILES): COc1ccc(Nc2ncc3cc(C#N)c(=O)n(C4CCCC4)c3n2)cc1OC
IC50 (K562): 2 µM
IC50 (DU-145): 5 µM

Structure (SMILES): CC(=O)c1c(C)c2cnc(Nc3ccc(N4CCNCC4)cn3)nc2n(C2CCCC2)c1=O [PALBOCICLIB]
Activity (MCF7 [3]): inactive
IC50 (K562): 2 µM
inhibition [4]: Active
Activity (MCF7 [5]): Active
IC50 (DU-145): 7.5 µM
Activity (MDA-MB-231 [6]): inactive
IC50 [7]: > 5 µM
Activity (MCF7 [8]): inactive
IC50 [9]: > 10 µM
Activity (MDA-MB-231 [10]): inactive
inhibition [11]: Active
Activity (MDA-MB-231 [12]): Active

Structure (SMILES): CCCCn1c(=O)c(C#N)cc2cnc(Nc3ccc(N4CCN(C)CC4)cc3)nc21
IC50 (K562): 0.75 µM
IC50 (DU-145): 0.75 µM

Structure (SMILES): COc1cc(Nc2ncc3cc(C#N)c(=O)n(C4CCCC4)c3n2)cc(OC)c1
IC50 (K562): 15 µM
IC50 (DU-145): 15 µM

Structure (SMILES): CN1CCN(c2ccc(Nc3ncc4cc(C#N)c(=O)n(C5CC5)c4n3)cc2)CC1
IC50 (K562): 2.5 µM
IC50 (DU-145): 2.5 µM

Structure (SMILES): N#Cc1cc2cnc(Nc3ccccn3)nc2n(C2CCCC2)c1=O
IC50 (K562): 0.5 µM
IC50 (DU-145): 3 µM

Structure (SMILES): N#Cc1cc2cnc(Nc3cccc4[nH]ccc34)nc2n(C2CCCC2)c1=O
IC50 (K562): 30 µM
IC50 (DU-145): 15 µM

Structure (SMILES): CN1CCN(c2ccc(Nc3ncc4cc(C#N)c(=O)n(C5CCCC5)c4n3)nc2)CC1
IC50 (K562): 5 µM
IC50 (DU-145): 15 µM

Structure (SMILES): CN1CCN(c2ccc(Nc3ncc4cc(S(=O)(=O)c5ccc(Cl)cc5)c(=O)n(C5CCCC5)c4n3)cc2)CC1
IC50 (K562): 5 µM
IC50 (DU-145): 15 µM

Structure (SMILES): CN1CCN(c2ccc(Nc3ncc4cc([N+](=O)[O-])c(=O)n(C5CCCC5)c4n3)cc2)CC1
IC50 (K562): 0.75 µM
IC50 (DU-145): 2.5 µM

Structure (SMILES): COc1ccccc1Nc1ncc2cc(C#N)c(=O)n(C3CCCC3)c2n1
IC50 (K562): 15 µM
IC50 (DU-145): 30 µM

Structure (SMILES): CC(=O)N(c1ccc(N2CCN(C)CC2)cc1)c1ncc2cc(C#N)c(=O)n(C3CCCC3)c2n1
IC50 (K562): 0.75 µM
IC50 (DU-145): 5 µM

Structure (SMILES): CN1CCN(c2ccc(Nc3ncc4cc(C(=O)Nc5ccc(Cl)cc5)c(=O)n(C5CCCC5)c4n3)cc2)CC1
IC50 (K562): 5 µM
IC50 (DU-145): 30 µM

Structure (SMILES): N#Cc1cc2cnc(Nc3ccc(Cl)cc3)nc2n(C2CCCC2)c1=O
IC50 (K562): 30 µM
IC50 (DU-145): 30 µM

Structure (SMILES): CN1CCN(c2ccc(Nc3ncc4cc(S(=O)(=O)c5ccccc5)c(=O)n(C5CCCC5)c4n3)cc2)CC1
IC50 (K562): 30 µM
IC50 (DU-145): 75 µM

Structure (SMILES): N#Cc1cc2cnc(Nc3ccccc3O)nc2n(C2CCCC2)c1=O
IC50 (K562): 15 µM
IC50 (DU-145): 15 µM
